Assay results published in ChEMBL document CHEMBL1124055, “Analogues of [(triethylsilyl)ethynyl]estradiol as potential antifertility agents” (1988).

Assays:
Format in all cases: functional
Rattus norvegicus [1] = species: Rattus norvegicus; test: Oral estrogenic potency (E) relative to ethynylestradiol (EE) in rats
In short: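 Rats given compound orally by gavage once daily for 3 consecutive days; vehicle-only control; 10 animals/group. Autopsy 24 h after last dose; uteri excised, cleaned, blotted and weighed to nearest 0.2 mg. Regression lines for standard (ethynylestradiol) and test compound constructed and compared to derive relative potency.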

Rattus norvegicus [2] = species: Rattus norvegicus; test: Oral antifertility potency (A) relative to ethynylestradiol (EE) in rats
In short: (§1)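 Mated cycling adult female rats (cohabited with males on proestrus night; sperm in vaginal washings) dosed orally by gavage in sesame oil once daily for 7 consecutive days; vehicle control; 10 rats/group. Killed about day 8; uteri examined for presence and condition of conceptuses. Potency from comparison with regression line of standard ethynylestradiol.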

Rattus norvegicus [3] = species: Rattus norvegicus; test: Oral antifertility potency (A) relative to ethynylestradiol (EE) in rats.; in short: as §1

## C#C[C@]1(O)CCC2C3C=Cc4cc(O)ccc4C3CCC21C (stereo partly drawn)
Rattus norvegicus [1]
  Potency: 2%
Rattus norvegicus [2]
  Potency: 20%

## C#C[C@]1(O)CCC2c3ccc4cc(O)ccc4c3CCC21C (stereo partly drawn)
Rattus norvegicus [1]
  Potency: 0.6%
Rattus norvegicus [2]
  Potency: 10%

## CC[Si](C#C[C@]1(O)CCC2=C3C=Cc4cc(O)ccc4C3CCC21C)(CC)CC (stereo partly drawn)
Rattus norvegicus [1]
  Potency: 1%
Rattus norvegicus [2]
  Potency: 66%

## C#C[C@]1(O)CC[C@H]2[C@@H]3CCc4cc(O)ccc4[C@H]3[C@@H](O)C[C@@]21C
Rattus norvegicus [1]
  Potency: 0.8%
Rattus norvegicus [2]
  Potency: 200%

## C#C[C@]1(O)CC[C@H]2[C@@H]3CCc4ccccc4[C@H]3CC[C@@]21C
Rattus norvegicus [1]
  Potency: 31%
Rattus norvegicus [2]
  Potency: 33%

## C#C[C@]1(O)CC[C@H]2[C@@H]3[C@H](O)Cc4cc(O)ccc4[C@H]3CC[C@@]21C
Rattus norvegicus [1]
  Potency: 0.1%
Rattus norvegicus [2]
  Potency: 66%

## C#C[C@]1(O)CC[C@H]2[C@@H]3CCc4cc(O)c(CN(CCC)CCC)cc4[C@H]3CC[C@@]21C
Rattus norvegicus [3]
  Potency: >2 mg/kg/day
Rattus norvegicus [1]
  Potency: 1.3%

## CC[Si](C#C[C@]1(O)CC[C@H]2[C@@H]3C[C@H](O)c4cc(O)ccc4[C@H]3CC[C@@]21C)(CC)CC
Rattus norvegicus [1]
  Potency: 38%
Rattus norvegicus [2]
  Potency: 300%

## C#C[C@]1(O)CC[C@H]2[C@@H]3CCc4cc(O)c(OC)cc4[C@H]3CC[C@@]21C
Rattus norvegicus [3]
  Potency: >2 mg/kg/day
Rattus norvegicus [1]
  Potency: 0.3%

## CCCN(CCC)Cc1cc2c(cc1O)CC[C@@H]1[C@@H]2CC[C@@]2(C)[C@H]1CC[C@@]2(O)C#C[Si](CC)(CC)CC
Rattus norvegicus [3]
  Potency: >1 mg/kg/day
Rattus norvegicus [1]
  Potency: 0.3%

## CC[Si](C#C[C@]1(O)CC[C@H]2[C@@H]3CCc4ccccc4[C@H]3CC[C@@]21C)(CC)CC
Rattus norvegicus [1]
  Potency: 13%
Rattus norvegicus [2]
  Potency: 100%

## CC[Si](C#C[C@]1(O)C(C)C[C@H]2[C@@H]3CCc4cc(O)ccc4[C@H]3CC[C@@]21C)(CC)CC (stereo partly drawn)
Rattus norvegicus [3]
  Potency: >0.8 mg/kg/day
Rattus norvegicus [1]
  Potency: 0.2%

## CC[Si](C#C[C@]1(O)CC[C@H]2[C@@H]3CCc4cc(OC)ccc4[C@H]3CC[C@@]21C)(CC)CC
Rattus norvegicus [3]
  Potency: >2 mg/kg/day
Rattus norvegicus [1]
  Potency: 1.8%

## C=CCc1c(O)ccc2c1CC[C@@H]1[C@@H]2CC[C@@]2(C)[C@H]1CC[C@@]2(O)C#C[Si](CC)(CC)CC
Rattus norvegicus [3]
  Potency: >3 mg/kg/day
Rattus norvegicus [1]
  Potency: 0%

## CC[Si](C#C[C@]1(O)CC[C@H]2[C@@H]3[C@H](O)Cc4cc(O)ccc4[C@H]3CC[C@@]21C)(CC)CC
Rattus norvegicus [1]
  Potency: 0.3%
Rattus norvegicus [2]
  Potency: 20%

## C#C[C@]1(O)CC[C@H]2[C@@H]3C[C@@H](C)c4cc(O)ccc4[C@H]3CC[C@@]21C
Rattus norvegicus [3]
  Potency: >0.5 mg/kg/day
Rattus norvegicus [1]
  Potency: 1.8%

## C#C[C@]1(O)CC[C@H]2[C@@H]3[C@H](O)[C@H](O)c4cc(O)ccc4[C@H]3CC[C@@]21C
Rattus norvegicus [3]
  Potency: >0.5 mg/kg/day
Rattus norvegicus [1]
  Potency: 0.3%

## C#C[C@]1(O)CC[C@H]2[C@@H]3CCc4cc(O)c(C)cc4[C@H]3CC[C@@]21C
Rattus norvegicus [1]
  Potency: 5.5%
Rattus norvegicus [2]
  Potency: 40%

## C#C[C@]1(O)CC[C@H]2[C@@H]3C[C@H](O)c4cc(O)ccc4[C@H]3CC[C@@]21C
Rattus norvegicus [3]
  Potency: >0.2 mg/kg/day
Rattus norvegicus [1]
  Potency: 16%

## CC[Si](C#C[C@]1(O)CC[C@H]2[C@@H]3[C@H](O)[C@H](O)c4cc(O)ccc4[C@H]3CC[C@@]21C)(CC)CC
Rattus norvegicus [3]
  Potency: >0.5 mg/kg/day
Rattus norvegicus [1]
  Potency: 0.6%

## CC[Si](C#C[C@]1(O)CC[C@H]2[C@@H]3CCc4cc(O)ccc4[C@H]3[C@@H](O)C[C@@]21C)(CC)CC
Rattus norvegicus [1]
  Potency: 14.4%
Rattus norvegicus [2]
  Potency: 64%

## C#C[C@]1(O)CC(OC)[C@H]2[C@@H]3CCc4cc(OC)ccc4[C@H]3CC[C@@]21C (stereo partly drawn)
Rattus norvegicus [1]
  Potency: 0.8%
Rattus norvegicus [2]
  Potency: 10%

## CC[Si](C#C[C@]1(O)CC[C@H]2[C@@H]3C[C@@H](O)c4cc(O)ccc4[C@H]3CC[C@@]21C)(CC)CC
Rattus norvegicus [1]
  Potency: 16%
Rattus norvegicus [2]
  Potency: 40%

## CC[Si](C#C[C@]1(O)CC[C@H]2[C@@H]3C[C@@H](C)c4cc(O)ccc4[C@H]3CC[C@@]21C)(CC)CC
Rattus norvegicus [1]
  Potency: 0.2%
Rattus norvegicus [2]
  Potency: 7.5%

## C#C[C@]1(O)C(C)C[C@H]2[C@@H]3CCc4cc(O)ccc4[C@H]3CC[C@@]21C (stereo partly drawn)
Rattus norvegicus [3]
  Potency: >2 mg/kg/day
Rattus norvegicus [1]
  Potency: 0.5%

## CC[Si](C#C[C@]1(O)CC[C@H]2[C@@H]3CCc4cc(O)c(OC)cc4[C@H]3CC[C@@]21C)(CC)CC
Rattus norvegicus [3]
  Potency: >2.8 mg/kg/day
Rattus norvegicus [1]
  Potency: 0.06%

## CC[Si](C#C[C@]1(O)CC[C@H]2[C@@H]3CCc4cc(O)ccc4[C@H]3CC[C@@]21C)(CC)CC
Rattus norvegicus [1]
  Potency: 37%
Rattus norvegicus [2]
  Potency: 600%

## C#C[C@]1(O)CC[C@H]2[C@@H]3CCc4c(ccc(O)c4CC=C)[C@H]3CC[C@@]21C
Rattus norvegicus [3]
  Potency: >2 mg/kg/day
Rattus norvegicus [1]
  Potency: 0.1%

## CC[Si](C#C[C@]1(O)CC(OC)[C@H]2[C@@H]3CCc4cc(OC)ccc4[C@H]3CC[C@@]21C)(CC)CC (stereo partly drawn)
Rattus norvegicus [3]
  Potency: >0.2 mg/kg/day
Rattus norvegicus [1]
  Potency: 3%

## CC[Si](C#C[C@]1(O)CC[C@H]2[C@@H]3CCc4cc(O)c(C)cc4[C@H]3CC[C@@]21C)(CC)CC
Rattus norvegicus [1]
  Potency: 2.2%
Rattus norvegicus [2]
  Potency: 40%

## CC[Si](C#C[C@]1(O)CCC2C3C=Cc4cc(O)ccc4C3CCC21C)(CC)CC (stereo partly drawn)
Rattus norvegicus [1]
  Potency: 2%
Rattus norvegicus [2]
  Potency: 200%

## CC[Si](C#C[C@]1(O)CCCC2C3CCc4cc(O)ccc4C3CCC21C)(CC)CC (stereo partly drawn)
Rattus norvegicus [3]
  Potency: >2 mg/kg/day
Rattus norvegicus [1]
  Potency: 0.1%

## C#C[C@]1(O)CC[C@H]2[C@@H]3CCc4cc(O)ccc4[C@H]3CC[C@@]21C [ETHINYL ESTRADIOL]
Rattus norvegicus [1]
  Potency: 100%
Rattus norvegicus [2]
  Potency: 100%

## C#C[C@]1(O)CC[C@H]2[C@@H]3CCc4cc(OC)ccc4[C@H]3CC[C@@]21C [MESTRANOL]
Rattus norvegicus [3]
  Potency: >2 mg/kg/day
Rattus norvegicus [1]
  Potency: 0.3%
